Experimental data pooled from the literature.
Lines come from different studies, so protocols differ.
Target: Calcium/calmodulin-dependent protein kinase type IV (CAMK4, Homo sapiens, UniProt Q16566)
Residues used in one study (Q16566 1-473): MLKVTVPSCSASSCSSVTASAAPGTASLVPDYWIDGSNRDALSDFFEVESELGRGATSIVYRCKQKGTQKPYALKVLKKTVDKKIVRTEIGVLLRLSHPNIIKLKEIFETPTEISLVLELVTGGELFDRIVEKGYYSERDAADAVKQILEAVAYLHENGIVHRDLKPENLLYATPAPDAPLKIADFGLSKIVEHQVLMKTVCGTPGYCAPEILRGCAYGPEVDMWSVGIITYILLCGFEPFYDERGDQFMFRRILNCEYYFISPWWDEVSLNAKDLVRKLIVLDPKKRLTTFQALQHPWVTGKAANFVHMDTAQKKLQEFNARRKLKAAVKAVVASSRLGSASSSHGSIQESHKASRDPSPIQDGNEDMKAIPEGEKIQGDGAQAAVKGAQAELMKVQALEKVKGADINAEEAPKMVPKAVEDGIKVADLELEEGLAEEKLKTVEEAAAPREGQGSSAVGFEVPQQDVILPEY

CC1=C(C#N)[C@@H](c2ccc3[nH]nc(C)c3c2)C(C#N)=C(c2ccc(Cl)cc2)N1
remaining binding (cell-free assay, competition with immobilised ligand; 1 µM): 31.8%

CN(C)c1nccc(-c2cnn3ncccc23)n1
remaining binding (binding; 1 µM): 100%

COc1ncc2cc3ccccc3nc2c1C#N
remaining binding (cell-free assay, competition with immobilised ligand; 5 µM): 93%

Cc1cc(-n2nc(Cc3cc(F)cc(C(F)(F)F)c3)nc2C)ccc1C(N)=O
remaining binding (cell-free assay, competition with immobilised ligand; 1 µM): 100%

CN(C)c1nccc(-c2cnc3ncccn23)n1
remaining binding (binding; 1 µM): 100%

O=C(c1ccc(Nc2nccc(-c3cc4ccccc4s3)n2)cc1)N1CCC(N2CCCC2)CC1
remaining binding (binding, competition with immobilised ligand; 1 µM): 100%

F[C@@H]1CCN(c2nccc(-c3cnn4ncccc34)n2)C1
remaining binding (binding; 1 µM): 79%

CNC(=O)[C@@H]1CC[C@@H](n2c(-c3ccc4cnccc4c3)nc3ccc(C(=O)NCc4cccc(C(N)=O)c4)cc32)C1
remaining binding (binding, competition with immobilised ligand; 1 µM): 100%

CC1CCCN1c1nccc(-c2cnn3ncccc23)n1 (stereo not shown)
remaining binding (binding; 1 µM): 100%

CNC(=O)Nc1ccc2c(c1)CC[C@@]21OC(=O)N(CC(=O)N(Cc2ccc(F)cc2)[C@@H](C)C(F)(F)F)C1=O
remaining binding (cell-free assay, competition with immobilised ligand; 1 µM): 75%

O=C(NCC1CCOCC1)c1n[nH]cc1NC(=O)c1c(F)cccc1F
remaining binding (binding, competition with immobilised ligand; 1 µM): 100%

Cc1c(NC(=O)c2cc(C(N)=O)nc3cc(F)ccc23)c(C(F)(F)F)nn1Cc1ccc(C(C)(C)C)cc1
remaining binding (cell-free assay, competition with immobilised ligand; 1 µM): 90%

CN(CCCC(F)(F)F)c1nccc(-c2cnn3ncccc23)n1
remaining binding (binding; 1 µM): 64%

C[C@@H](c1ccc(-n2cnc3c(N)ncnc32)cc1)N1CCc2nn(C)c(Cc3ccccc3)c2C1=O
remaining binding (binding, competition with immobilised ligand; 0.1 µM): 100%

C[C@@H]1CCN(c2nccc(-c3cnn4ncccc34)n2)C1
remaining binding (binding; 1 µM): 100%

C[C@H](c1ccnc(Nc2nc3ccc(-c4cc(N(C)C)ncn4)cc3[nH]2)c1)N1CCN(C(=O)CC(F)(F)F)CC1
remaining binding (cell-free assay, competition with immobilised ligand; 0.1 µM): 100%

Nc1ncc2c(n1)-c1c([nH]c3ccc(C#CC4CC4)cc13)CCCC2
remaining binding (binding, competition with immobilised ligand; 1 µM): 100%

O=C(NCCCN1CCOCC1)c1ccc(Nc2ncc(Cl)c(-c3ccc(Cl)s3)n2)cc1
remaining binding (binding, competition with immobilised ligand; 1 µM): 100%

Nc1c(C(=O)NCc2ccc(C(=O)NCCCC3CCCCC3)cc2)cnn1-c1ccccc1
remaining binding (cell-free assay, competition with immobilised ligand; 0.1 µM): 98%

O=C(c1ccc(Nc2ncc(Cl)c(-c3cc4ccccc4s3)n2)cc1)N1CCC(N2CCCC2)CC1
remaining binding (binding, competition with immobilised ligand; 1 µM): 100%

CC(C)(O)c1cncc(-c2nc3ccc(F)cc3n2C2CC2)c1
remaining binding (cell-free assay, competition with immobilised ligand; 1 µM): 100%

N[C@H]1CCN(c2nccc(-c3cnn4ncccc34)n2)C1
remaining binding (binding; 1 µM): 100%
